Measurements published in ChEMBL document CHEMBL1155655 (2000).
In brackets after ≈: the same amount, converted by molar mass. Activity calls are given as the source filed them. The calls are words filed in the database; no cut-off is given here.

What was measured:
[1] = test system: Leishmania major; assay: Antileishmanial activity against promastigotes of Leishmania major LV39 infected in C57BL/10ScSn mouse bone marrow-derived macrophages; type: functional, organism-based
Outline: (§1)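 Promastigotes of L. donovani LV9, L. infantum D.SCH (isolated 1995 from an infant visceral leishmaniasis case), L. enriettii and L. major LV39, grown at 25 °C, 5% CO2, humidified, and passaged every 3-4 days. Stocks were kept by animal passage (not L. infantum) and cryopreserved in liquid nitrogen.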

[2] = test system: Leishmania infantum; assay: Antileishmanial activity against promastigotes of Leishmania infantum D.SCH infected in C57BL/10ScSn mouse bone marrow-derived macrophages; type: functional, organism-based; outline: as §1
[3] = test system: Leishmania enriettii; assay: Antileishmanial activity against promastigotes of Leishmania enriettii infected in C57BL/10ScSn mouse bone marrow-derived macrophages; type: functional; details: read-out: ED50
[4] = test system: Leishmania donovani; assay: Antileishmanial activity against intracellular Leishmania donovani LV9 infected in C57BL/10ScSn mouse bone marrow-derived macrophages; type: functional; details: LV9, read-out: ED50
[5] = test system: Leishmania donovani; assay: Antileishmanial activity against extracellular Leishmania donovani LV9 infected in C57BL/10ScSn mouse bone marrow-derived macrophages; type: functional; details: LV9, read-out: ED50
[6] = Cytotoxicity against C57BL/10ScSn mouse bone marrow-derived macrophages; type: cell-based, Macrophage
[7] = test system: KB; assay: Cytotoxicity against human KB cells; type: functional, cell-based
[8] = test system: SK-MEL-30; assay: Cytotoxicity against human SK-MEL-30 cells; type: functional, cell-based
[9] = test system: A549; assay: Cytotoxicity against human A549 cells; type: functional, cell-based
[10] = test system: MCF7; assay: Cytotoxicity against human MCF7 cells; type: functional, cell-based
[11] = Toxicity in brine shrimp; type: organism-based; details: artemia, in vivo

| SMILES | EC50 ([7]; kb) [µg/mL] | EC50 ([8]; sk-mel-30) [µg/mL] | EC50 ([9]; a549) [µg/mL] | EC50 ([10]; mcf7) [µg/mL] | EC50 ([7]; Homo sapiens, KB) [µg/mL] | EC50 ([8]; Homo sapiens, SK-MEL-30) [µg/mL] | EC50 ([9]; Homo sapiens, A549) [µg/mL] | EC50 ([10]; Homo sapiens, MCF7) [µg/mL] | further results |
| --- | --- | --- | --- | --- | --- | --- | --- | --- | --- |
| C=C[C@]1(C)CC[C@]2(C)[C@@H](C1)C(=O)[C@@H](O)[C@@H]1[C@]3(C)CCC[C@@]12OC3=O |  |  |  |  |  |  |  |  | Activity [1]: inactive; Activity [2]: inactive; EC50 [3]: > 50 µg/mL; EC50 [4]: 37.2 µg/mL (≈ 112 µM); EC50 [5]: 10.3 µg/mL (≈ 31 µM); CC50 [6]: 19.5 µg/mL (≈ 58.7 µM) |
| C/C=C\C(=O)O[C@@H]1[C@@H](O)[C@H]2O[C@@H]3C=C(C)CC[C@]3(C)[C@]1(C)[C@]21CO1 [8-DIHYDROTRICHOTHECINOL A] | 0.1 (≈ 0.299 µM) | 0.11 (≈ 0.329 µM) | 0.11 (≈ 0.329 µM) | 0.11 (≈ 0.329 µM) |  |  |  |  |  |
| CC(=O)OC[C@]12O[C@]34C=C(C)C(=O)C[C@]3(C)[C@@]1(C)[C@H](O)C[C@H]2O4 [13-ACETOXYLOUKACINOL A] |  |  |  |  | 13.6 (≈ 42.2 µM) | 18 (≈ 55.8 µM) | 26.6 (≈ 82.5 µM) | 15.9 (≈ 49.3 µM) |  |
| CC1=C[C@]23O[C@@H]4C[C@@H](O)[C@](C)([C@@]2(C)CC1=O)[C@]4(CO)O3 [LOUKACINOL A] |  |  |  |  | 13.9 (≈ 49.6 µM) | 16.4 (≈ 58.5 µM) | 21.4 (≈ 76.3 µM) | 15.8 (≈ 56.4 µM) |  |
| CC1=C[C@]23O[C@@H]4CC[C@](C)([C@@]2(C)CC1=O)[C@]4(CO)O3 [LOUKACINOL B] |  |  |  |  | 11.8 (≈ 44.6 µM) | 13.6 (≈ 51.5 µM) | 15.2 (≈ 57.5 µM) | 13.3 (≈ 50.3 µM) |  |
| C/C=C\C(=O)O[C@@H]1[C@@H](O)[C@H]2O[C@@H]3C=C(C)C(=O)C[C@]3(C)[C@]1(C)[C@]21CO1 [TRICHOTHECINOL A] | 0.014 (≈ 0.0402 µM) | 0.013 (≈ 0.0373 µM) | 0.021 (≈ 0.0603 µM) | 0.014 (≈ 0.0402 µM) |  |  |  |  | LC50 [11]: 0.52 µg/mL (≈ 1.49 µM) |
| C/C=C\C(=O)O[C@@H]1C[C@H]2O[C@@H]3C=C(C)C(=O)C[C@]3(C)[C@]1(C)[C@]21CO1 [TRICHOTHECIN] | 35 (≈ 105 µM) | 14 (≈ 42.1 µM) | 16 (≈ 48.1 µM) | 19 (≈ 57.2 µM) |  |  |  |  | LC50 [11]: 2.2 µg/mL (≈ 6.62 µM) |
| CC1=C[C@H]2O[C@@H]3C[C@@H](O)[C@](C)([C@@]2(C)CC1=O)[C@]31CO1 [TRICHOTHECOLONE] | 10.6 (≈ 40.1 µM) | 8.6 (≈ 32.5 µM) | 7.1 (≈ 26.9 µM) | 10.6 (≈ 40.1 µM) |  |  |  |  |  |
